Assay results reported in ChEMBL document CHEMBL1139517, “Mono- and bis-thiazolium salts have potent antimalarial activity” (J Med Chem, 2005).

How the values were obtained:
[1] = Ratio of LD50 to ED50 expressed as TI; format: ADME; details: mouse
Procedure, shortened: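 Therapeutic index calculated as LD50/ED50. ED50 came from a modified 4-day suppressive test against P. vinckei petteri (279BY) in female Swiss mice, dosed ip once daily for 4 days. It is the dose giving 50% inhibition of parasite growth versus vehicle-treated controls, read the day after the last dose. LD50 came from tolerance after ip administration in mice.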

Mus musculus = test: In vivo effective dose against Plasmodium vinckei in mice (Mus musculus) after intraperitoneal administration of the compound; format: functional; details: ip
Procedure, shortened: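 Modified Peters 4-day suppressive test in female Swiss mice infected with P. vinckei petteri (279BY). Dosing was ip, once daily for 4 days. Controls received an equal volume of vehicle. Parasite growth was assessed on the day after the last treatment. ED₅₀ is the dose giving 50% growth inhibition relative to control.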

[2] = Lethal dose against Plasmodium vinckei in mice (Mus musculus) after intraperitoneal administration; format: toxicity; details: in vivo, ip
Plasmodium falciparum = test: In vitro inhibition of Plasmodium falciparum; format: functional, organism-based
Procedure, shortened: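 [³H]-hypoxanthine incorporation assay on the Nigerian strain of P. falciparum, run as described in earlier work. IC₅₀ is the concentration giving 50% inhibition of incorporation.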

Row | IC50 (Plasmodium falciparum) | SMILES | TI [1] | ED50 (Mus musculus) | LD50 [2]
1 | 4.8 nM | Cc1c(CCOC(C)C)sc[n+]1CCCCCCCCCCCC[n+]1csc(CCOC(C)C)c1C | – | – | –
2 | 5 nM | COCCc1sc[n+](CCCCc2ccc(CCCC[n+]3csc(CCOC)c3C)cc2)c1C | – | – | –
3 | 362 nM | Cc1c(CCO)sc[n+]1CCCCCCCC[n+]1csc(CCO)c1C | – | – | –
4 | 250 nM | CCOC(=O)Cc1c(CCCCCCCCCCCCc2sc[n+](Cc3ccccc3)c2CC(=O)OCC)sc[n+]1Cc1ccccc1 | – | – | –
5 | 5 nM | COC(=O)CCC(=O)OCCc1sc[n+](CCCCCCCCCCCC[n+]2csc(CCOC(=O)CCC(=O)OC)c2C)c1C.[I-].[I-] | – | 3.1 mg/kg | –
6 | 2300 nM | c1ccc2c(c1)sc[n+]2CCCCCCCCCCCC[n+]1csc2ccccc21 | – | – | –
7 | 87.5 nM | COCCc1sc[n+](CCCCCCCC[n+]2csc(CCOC)c2C)c1C | – | – | –
8 | 1.6 nM | CCc1sc[n+](CCCCCCCCCCCC[n+]2csc(CC)c2C)c1C.[I-].[I-] | – | 0.4 mg/kg | –
9 | 8.9 nM | COCCc1sc[n+](CCCCCCCCCC[n+]2csc(CCOC)c2C)c1C | – | – | –
10 | 3 nM | Cc1csc[n+]1CCCCCCCCCCCC[n+]1cscc1C.[I-].[I-] | – | 2.6 mg/kg | –
11 | 1.5 nM | Cc1sc[n+](CCCCCCCCCCCC[n+]2csc(C)c2C)c1C.[I-].[I-] | – | 1 mg/kg | –
12 | 275 nM | Cc1c(CCOCCCCCCOCCc2sc[n+](C)c2C)sc[n+]1C | – | – | –
13 | 3.1 nM | CC(=O)OCCc1sc[n+](CCCCCCCCCCCC[n+]2csc(CCOC(C)=O)c2C)c1C.[I-].[I-] | – | 0.7 mg/kg | –
14 | 75 nM | CCCCCCCCCCCC[n+]1csc(CCOC)c1C | – | – | –
15 | 1.1 nM | COCCc1sc[n+](CCCCCCCCCCCCCCCC[n+]2csc(CCOC)c2C)c1C | – | – | –
16 | 22 nM | CCOC(=O)Cc1c(CCCCCCCCCCCCc2sc[n+](C)c2CC(=O)OCC)sc[n+]1C | – | – | –
17 | 34 nM | Cc1c(CCO)sc[n+]1CCCCCCCCCC[n+]1csc(CCO)c1C | – | – | –
18 | 0.65 nM | C[N+]1(CCCCCCCCCCCCCCCC[N+]2(C)CCCC2)CCCC1.[Br-].[Br-] | – | 0.22 mg/kg | –
19 | 1.6 nM | CCOCCc1sc[n+](CCCCCCCCCCCC[n+]2csc(CCOCC)c2C)c1C | – | – | –
20 | 10 nM | Cc1c(CCCl)sc[n+]1CCCCCCCCCCCC[n+]1csc(CCCl)c1C | – | – | –
21 | 36 nM | Cc1c(CCOCCCCCCOCCc2sc[n+](Cc3ccccc3)c2C)sc[n+]1Cc1ccccc1 | – | – | –
22 | 1800 nM | c1ccc(-c2csc[n+]2CCCCCCCCCCCC[n+]2cscc2-c2ccccc2)cc1 | – | – | –
23 | 70 nM | CCCCCCCCCCCC[n+]1csc(CCO)c1C | – | – | –
24 | – | CCN(CC)CCCC(C)Nc1ccnc2cc(Cl)ccc12 (stereo not drawn) [CHLOROQUINE] | – | 1.1 mg/kg | –

Row | SMILES | IC50 (Plasmodium falciparum) | TI [1] | ED50 (Mus musculus) | LD50 [2]
25 | COCCc1sc[n+](CCCCCCCCCCCC[n+]2csc(CCOC)c2C)c1C.[I-].[I-] | 0.65 nM | 5% | 0.14 mg/kg | 1.2 mg/kg
26 | Cc1c(CCO)sc[n+]1CCCCCCCCCCCC[n+]1csc(CCO)c1C.[I-].[I-] | 2.25 nM | 5% | 0.2 mg/kg | 1.2 mg/kg
